The results in this text go back to ChEMBL document CHEMBL1144813, “4'-Methyl-4,5'-bithiazole-based correctors of defective delta F508-CFTR cellular processing” (Bioorg Med Chem Lett, 2008).

pEC50: −log10 of the molar value. Calls of active or inactive are those of the source. The rule behind the calls is not given here.

Holding throughout (assay type): cell-based
Experiment [1] deals with Cystic fibrosis transmembrane conductance regulator (Homo sapiens, UniProt P13569, F508DEL). The experiment can be described thus: Corrector activity at human CFTR deltaF508 mutant expressed in FRT cells assessed as iodide influx. The conditions noted are these: read-out: Kd. A digest of the protocol:
(§1)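 FRT epithelial cells stably co-expressing human ΔF508-CFTR and halide sensor YFP-H148Q/I152L; grown 24 h at 37°C, then 20 h with compound. PBS wash, then forskolin 20 μM plus genistein 50 μM for 20 min. Fluorescence read 2 s baseline, then 12 s after iodide-substituted PBS addition; influx rate from exponential fit of final 11.5 s, normalized to initial fluorescence; DMSO vehicle negative control.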

Experiment [2] has as its system Cystic fibrosis transmembrane conductance regulator (Homo sapiens), P13569 [F508del]. The experiment can be described thus: Corrector activity at human CFTR deltaF508 mutant expressed in FRT cells assessed as iodide influx at 10 uM. The method, boiled down: as §1
The test system is the same in experiment [3]. The experiment can be described thus: Corrector activity at human CFTR deltaF508 mutant expressed in FRT cells assessed as iodide influx at 25 uM. A digest of the protocol: as §1

Sequence of Cystic fibrosis transmembrane conductance regulator (P13569 as listed by the source): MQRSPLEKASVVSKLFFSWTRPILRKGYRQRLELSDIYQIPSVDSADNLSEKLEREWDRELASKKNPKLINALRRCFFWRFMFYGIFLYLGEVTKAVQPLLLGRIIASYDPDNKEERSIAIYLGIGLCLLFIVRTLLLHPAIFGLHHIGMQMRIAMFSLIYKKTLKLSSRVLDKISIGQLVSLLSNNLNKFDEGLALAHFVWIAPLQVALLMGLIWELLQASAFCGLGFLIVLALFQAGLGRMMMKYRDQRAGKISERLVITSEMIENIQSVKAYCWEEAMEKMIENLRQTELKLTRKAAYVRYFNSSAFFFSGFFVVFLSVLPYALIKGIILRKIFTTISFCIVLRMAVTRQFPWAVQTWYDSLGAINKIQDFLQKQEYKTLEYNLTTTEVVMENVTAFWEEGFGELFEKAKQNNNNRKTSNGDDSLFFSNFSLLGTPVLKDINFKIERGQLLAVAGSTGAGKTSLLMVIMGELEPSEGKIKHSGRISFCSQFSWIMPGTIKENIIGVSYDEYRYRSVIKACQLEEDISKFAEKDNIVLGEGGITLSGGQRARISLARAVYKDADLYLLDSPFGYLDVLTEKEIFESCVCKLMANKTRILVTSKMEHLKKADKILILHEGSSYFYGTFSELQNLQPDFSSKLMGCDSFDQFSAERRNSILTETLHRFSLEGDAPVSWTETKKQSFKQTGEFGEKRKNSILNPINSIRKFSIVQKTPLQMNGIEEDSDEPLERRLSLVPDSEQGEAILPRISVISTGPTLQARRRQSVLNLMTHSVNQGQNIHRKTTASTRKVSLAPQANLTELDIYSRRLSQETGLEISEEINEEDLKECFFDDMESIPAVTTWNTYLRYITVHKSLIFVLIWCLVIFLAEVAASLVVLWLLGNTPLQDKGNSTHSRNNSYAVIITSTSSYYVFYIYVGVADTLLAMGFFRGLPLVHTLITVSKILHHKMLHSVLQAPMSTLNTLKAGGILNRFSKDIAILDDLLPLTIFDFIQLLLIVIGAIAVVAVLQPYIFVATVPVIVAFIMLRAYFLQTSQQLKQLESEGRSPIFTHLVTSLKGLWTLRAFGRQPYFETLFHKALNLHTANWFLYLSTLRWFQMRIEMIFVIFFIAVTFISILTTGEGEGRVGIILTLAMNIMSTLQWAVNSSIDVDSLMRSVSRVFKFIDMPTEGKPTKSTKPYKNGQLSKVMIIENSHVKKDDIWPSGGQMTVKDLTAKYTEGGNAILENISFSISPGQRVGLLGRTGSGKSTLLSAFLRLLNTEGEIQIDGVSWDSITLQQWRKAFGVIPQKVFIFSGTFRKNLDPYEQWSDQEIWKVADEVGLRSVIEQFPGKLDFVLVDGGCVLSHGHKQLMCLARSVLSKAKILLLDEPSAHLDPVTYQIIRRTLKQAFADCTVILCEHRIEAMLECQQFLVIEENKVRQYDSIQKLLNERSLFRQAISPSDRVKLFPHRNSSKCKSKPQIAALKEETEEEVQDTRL
Sequence of Cystic fibrosis transmembrane conductance regulator (Homo sapiens), P13569 [F508del] (P13569 as listed by the source): as above

Regarding `Cc1ccc(Nc2nc(-c3sc(NC(=O)c4ccc(Cl)cc4)nc3C)cs2)cc1`, the pEC50 in experiment [1] is 5.96.

On to `COc1c(Cl)cccc1Nc1nc(-c2sc(NC(=O)c3ccccc3)nc2C)cs1`, for which the result in experiment [2] and in experiment [3] was Active.

Regarding `COc1ccc(Cl)cc1Nc1nc(-c2sc(NC(=O)C(C)(C)C)nc2C)cs1`, in experiment [1], the pEC50 was 6.15. With `Cc1nc(NC(=O)c2ccccc2)sc1-c1csc(Nc2cccc(Cl)c2Cl)n1`, the result in experiment [2] and in experiment [3] was Active. For `CCOc1ccccc1Nc1nc(-c2sc(NC(=O)C(C)(C)C)nc2C)cs1`, the pEC50 in experiment [1] is 6.10.

On to `COc1ccc(Cl)cc1Nc1nc(-c2sc(NC(=O)c3ccccc3)nc2C)cs1`, for which the outcome in experiment [2] and in experiment [3] was Active. Besides, the pEC50 in experiment [1] is 6.05. With `Cc1nc(NC(=O)c2ccc(Cl)cc2)sc1-c1csc(Nc2ccc(Cl)cc2)n1`, in experiment [1], the pEC50 is 5.96. The same measure, in the same setting: as for `CCCCCCC(=O)Nc1nc(C)c(-c2csc(Nc3cc(OC)ccc3OC)n2)s1`, the figure is 5.96. In the case of `COc1ccc(OC)c(Nc2nc(-c3sc(NC(=O)c4ccc(Cl)cc4)nc3C)cs2)c1`, the pEC50 in experiment [1] was 5.96. On the same count and under the same terms, as for `Cc1nc(NC(=O)c2ccc([N+](=O)[O-])cc2)sc1-c1csc(Nc2ccc(Cl)cc2)n1`, the figure is 6.10.
